Assay [1] is described as follows: inhibitors of TNFa-induced NFkB p65 translocation, primary screen, imaging, HUVEC, MLSMR starter and 10KST1 sets (AID 438;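 active = inhibition above 20% together with a positive visual image hit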;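 note: compound added about 3h40 before a 20 min TNFalpha stimulation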;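 for inhibition: signal is the nuclear over cytoplasmic p65 intensity ratio per well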). As to conditions: HUVEC TNFa-induced p65 nuclear translocation; cell count: measured here: nuclei count (cytotoxicity indicator), at 2.08 µM; inhibition: at 2 µM, stronger effect = higher value, 0% TNFa-plus-vehicle, 100% no-TNFa wells.
Assay [2] is described as follows: reduction of polyQ htt aggregates in cells – imaging, exon1htt(103Q)mCFP cells, high-content imaging, primary screen (AID 483;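 active = visual image review flags a hit and inhibition of aggregation exceeds 20%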;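 note: compound exposure lasted 3 days before fixation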;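 for nuclei count: percent of the per-plate median nuclei count of sample wells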). The following applies: exon1htt(103Q)mCFP cell line, aggregate imaging, at 2 µM; inhibition of aggregation: stronger effect = higher value; nuclei count: measured here: cell count, toxicity.
The nature of assay [3]: endothelial E-selectin expression blockers – imaging, HUVEC, immunofluorescence, MLSMR starter and 10KST1 sets, primary screen (AID 487;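 active = visually confirmed hit in the image check and inhibition above 20%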;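 for inhibition: signal is fraction of cell area covered by stained E-selectin grains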;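 for nuclei count: 100% = median nuclei count of all wells on the same plate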). The following applies: HUVEC TNFalpha-induced E-selectin immunofluorescence imaging, at 2 µM; inhibition: stronger effect = higher value; nuclei count: measured here: cell number, toxicity.
For assay [4], the target named is Voltage-gated potassium channel subunit beta-2 (Rattus norvegicus) (UniProt P62483). Nature of the assay: inhibitors of rat Kvbeta2 reductase activity – biochemical, NADPH fluorescence, primary screen (AID 622;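 active = fluorescence slope higher than the sample average by over 3 SD, cut at about -0.22 in these data, passing the limit was not always enough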;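 note: slope of raw intensity against log time taken from 70 to 1610 s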). The following applies: recombinant KvBeta, 4-cyanobenzaldehyde reduction, at 10 µM, stronger effect = higher value.
Voltage-gated potassium channel subunit beta-2 (Rattus norvegicus), sequence (P62483 whole entry, looked up): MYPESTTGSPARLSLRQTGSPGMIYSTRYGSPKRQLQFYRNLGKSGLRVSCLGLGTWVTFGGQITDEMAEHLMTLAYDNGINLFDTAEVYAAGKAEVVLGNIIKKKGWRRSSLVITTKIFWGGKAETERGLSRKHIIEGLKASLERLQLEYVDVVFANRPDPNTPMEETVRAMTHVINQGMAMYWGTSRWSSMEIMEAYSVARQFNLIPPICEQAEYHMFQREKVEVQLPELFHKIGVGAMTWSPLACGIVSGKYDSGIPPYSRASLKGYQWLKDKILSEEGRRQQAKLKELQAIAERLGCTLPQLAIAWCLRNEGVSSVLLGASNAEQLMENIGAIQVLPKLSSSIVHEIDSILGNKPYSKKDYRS
For assay [5] the target is unchanged. Kind of assay: enhancers of rat Kvbeta2 NADPH turnover – biochemical, NADPH fluorescence, primary screen (AID 623;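 active = NADPH fluorescence slope more negative than the mean of all samples by about 3 SD, 99.7% confidence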;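 note: fluorescence intensity change per second fitted from 20 to 320 s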). The following applies: Recombinant KvBeta, NADPH fluorescence decrease slope, 10 min; at 10 µM; stronger effect = lower value.
The target in assay [6] is Muscarinic acetylcholine receptor M4 (Homo sapiens) (UniProt P08173). Kind of assay: M4-linked GIRK flux change, two-sided – cell-based, HEK293 M4/GIRK, thallium flux, BTC-AM, M4 allosteric agonist project, primary screen (AID 625).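 Note: thallium influx through GIRK channels coupled to M4 in HEK293 cells with BTC-AM dye.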 The following applies: at 10 µM, actives lie on both sides. In outline:
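Material – HEK293 cells with M4 receptor and GIRK channels · Buffer or medium – pH 7.3 thallium assay buffer · Doses – one dose, 10 µM final · Timing – cells overnight at 37 °C, BTC-AM loading 1 h, reads 2 min total · Measured by – kinetic fluorescence with BTC-AM dye · Controls – carbachol and DMSO controls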

Assay [7] can be described thus: blockers of RIG-like receptor reporter activation – cell-based, Sendai virus stimulus, luciferase, 10K MLSCN set, TLR/RLR signaling modifier project, primary screen (AID 602276;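 active = inhibition at or above 50% at 10 µM; inactive = inhibition below 50%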;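 note: firefly luciferase from ISG56 promoter only with Renilla not read in this screen; 0% = Sendai virus plus DMSO and 100% = medium plus DMSO without virus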). As to conditions: HEK293 RL24 IRF3 luciferase reporter, at 10 µM, stronger effect = higher value. In general terms: In a reporter assay the amount or activity of a reporter protein is the signal.
Assay [8] can be described thus: TLR3 IRF3 reporter activation blockers – cell-based, poly I:C stimulus, luciferase, 10K MLSCN set, primary screen (AID 602277;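 active = inhibition of the reporter signal at or above 50%; inactive = inhibition below 50%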). The following applies: HEK293-TLR3 RL24 IRF3 luciferase reporter, at 10 µM, stronger effect = higher value.

Activity calls are given as the source filed them.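 Rule for the calls, unless noted: active = fluorescence slope after compound addition differing from the mean of all tested samples at 99.7% confidence, mostly higher but some lower; inactive = the rest.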

Muscarinic acetylcholine receptor M4 (Homo sapiens), sequence (P08173 whole entry, looked up): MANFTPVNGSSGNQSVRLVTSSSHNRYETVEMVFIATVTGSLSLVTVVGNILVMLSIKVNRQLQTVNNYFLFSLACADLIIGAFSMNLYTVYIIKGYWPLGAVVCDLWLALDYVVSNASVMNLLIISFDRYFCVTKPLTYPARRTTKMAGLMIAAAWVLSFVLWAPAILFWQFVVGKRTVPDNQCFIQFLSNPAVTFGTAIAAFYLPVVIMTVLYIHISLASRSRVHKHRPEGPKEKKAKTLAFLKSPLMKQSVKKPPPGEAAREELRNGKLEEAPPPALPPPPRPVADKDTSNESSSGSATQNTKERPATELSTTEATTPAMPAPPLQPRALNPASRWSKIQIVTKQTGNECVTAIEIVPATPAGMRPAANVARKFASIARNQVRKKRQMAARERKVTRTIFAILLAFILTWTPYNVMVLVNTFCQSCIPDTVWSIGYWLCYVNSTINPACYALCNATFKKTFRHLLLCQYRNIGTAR

Usually inhibition stands for the change of the read-out against control, counted positive when it falls. As to `Cc1nc2ccc(NC(=O)N3CCSCC3)cc2s1`, the cell count in assay [1] amounted to 710. In addition, the inhibition is -0.4% (inactive) in assay [1], -93.4% (inactive) in assay [3], -33.4% (inactive) in assay [7] and -42.8% (inactive) in assay [8]. In addition, in assay [2], the inhibition of aggregation is -7.6% (inactive). Also, the results for the nuclei count in assay [2] and in assay [3] were 111% and 96.5%, respectively. Besides, the fluorescence slope was -0.535 (inactive) in assay [4] and 0.00638 (inactive) in assay [6]. For the same compound, the NADPH fluorescence slope in assay [5] is 5e-05 (inactive).
Consider `CC(=O)Nc1cccc(NC(=O)CSc2nnnn2C)c1`, for which the cell count in assay [1] was 754. Besides, the inhibition in assay [1] was -2.1% (inactive); in assay [3] it was -135% (inactive); in assay [7] it was 21.2% (inactive); in assay [8], 13.5% (inactive). Besides, the inhibition of aggregation in assay [2] was -16.5% (inactive). The results for the nuclei count in assay [2] and in assay [3] were 104% and 131%, respectively. Further, the fluorescence slope in assay [4] is -0.481 (inactive); in assay [6] it was 0.00501 (inactive). In assay [5], the NADPH fluorescence slope is -5.6e-05 (inactive).
Take `Cc1nn(-c2ccc(F)cc2)c(C)c1NS(=O)(=O)c1ccc(Cl)cc1`: the cell count in assay [1] worked out at 307. The inhibition in assay [1] was 4.2% (inactive); in assay [3], -56% (inactive); in assay [7], 13.3% (inactive); in assay [8], 18.8% (inactive). Moreover, the inhibition of aggregation in assay [2] was 17.1% (inactive). For the same compound, the nuclei count in assay [2] worked out at 89.1%; in assay [3], 98.7%. In addition, the fluorescence slope in assay [4] is -0.382 (inactive); in assay [6], 0.00631 (inactive). Moreover, the NADPH fluorescence slope in assay [5] is -4.6e-05 (inactive).
Take `Cc1c(C(=O)NCc2cccnc2)sc2ncn(CC(=O)N3CCCCC3C)c(=O)c12` (centres undefined): the cell count in assay [1] was 477. In addition, the inhibition in assay [1] is -7% (inactive); in assay [3], -51.3% (inactive); in assay [7] it was 18.5% (inactive); in assay [8] it was 23.8% (inactive). Also, the inhibition of aggregation in assay [2] was -3.4% (inactive). For the same compound, the nuclei count in assay [2] was found to be 89.7%; in assay [3], 70.3%. The fluorescence slope in assay [4] was -0.555 (inactive); in assay [6], 0.00535 (inactive). In assay [5], the NADPH fluorescence slope is -1.4e-05 (inactive).
`Cc1csc(OCc2ccc(C#N)cc2)n1`: the cell count in assay [1] was determined as 636. For the same compound, the inhibition in assay [1] is -4.4% (inactive); in assay [3], -4.8% (inactive); in assay [7], 7.71% (inactive); in assay [8] it was 5.79% (inactive). Also, the inhibition of aggregation in assay [2] is -1.8% (inactive). Besides, the nuclei count came out at 97.8% in assay [2] and 114% in assay [3]. The values for the fluorescence slope in assay [4] and in assay [6] were -0.6 (inactive) and 0.0082 (inactive), respectively. Further, the NADPH fluorescence slope in assay [5] was -3.4e-05 (inactive).
For the compound `CC1(C)CC(=O)c2cnc(NCc3ccco3)nc2C1`, in assay [1], the cell count worked out at 480. Further, the inhibition in assay [1] was 7.7% (inactive); in assay [3], -165% (inactive); in assay [7], -11.5% (inactive); in assay [8], -26.2% (inactive). Moreover, the inhibition of aggregation in assay [2] is -7.2% (inactive). The nuclei count in assay [2] amounted to 96.1%; in assay [3] it was 150%. Besides, the fluorescence slope in assay [4] was -0.407 (inactive); in assay [6] it was 0.00659 (inactive). Besides, the NADPH fluorescence slope in assay [5] is -1.8e-05 (inactive).
On to `CCOC(=O)Nc1ccc(OC)cc1S(=O)(=O)N1CCCCC1`, for which, in assay [1], the cell count was 714. For the same compound, the inhibition in assay [1] is 3.3% (inactive); in assay [3], -14.6% (inactive); in assay [7], 11.7% (inactive); in assay [8], 17% (inactive). Besides, the inhibition of aggregation in assay [2] was -24% (inactive). Further, the nuclei count in assay [2] amounted to 87.3%; in assay [3] it was 111%. Further, the fluorescence slope in assay [4] is -0.586 (inactive); in assay [6], 0.00355 (inactive). Moreover, the NADPH fluorescence slope in assay [5] was 2.6e-05 (inactive).
Take `CCOC(=O)c1c(C)c(C(=O)NCC2CCCO2)c(C)n1C` (centres undefined): the cell count in assay [1] is 267. Besides, the inhibition was -2% (inactive) in assay [1], -8% (inactive) in assay [3], 14.1% (inactive) in assay [7] and 20.9% (inactive) in assay [8]. Also, the inhibition of aggregation in assay [2] is -10.1% (inactive). For the same compound, the nuclei count in assay [2] was 94.7%; in assay [3], 74.6%. Further, the fluorescence slope is -0.461 (inactive) in assay [4] and 0.00685 (inactive) in assay [6]. The NADPH fluorescence slope in assay [5] was -6e-06 (inactive).
As for `COc1ccc2c(c1)Sc1ccccc1N2CCN(C)C`, the cell count in assay [1] is 676. The inhibition is -8.8% (inactive) in assay [1], -11.3% (inactive) in assay [3], 8.63% (inactive) in assay [7] and 14.5% (inactive) in assay [8]. The inhibition of aggregation in assay [2] is 2.5% (inactive). The results for the nuclei count in assay [2] and in assay [3] were 117% and 103%, respectively. Besides, the fluorescence slope in assay [4] was -0.573 (inactive); in assay [6] it was 0.00495 (inactive). In addition, the NADPH fluorescence slope in assay [5] was -2.9e-05 (inactive).
As for `CCN1CCN(C(=O)c2cn(CCOC)c(=O)c3c2c2ccccc2n3C)CC1`, in assay [1], the cell count was 460. Further, the inhibition in assay [1] is 2.7% (inactive); in assay [3], -40.3% (inactive); in assay [7], 6.11% (inactive); in assay [8], 14.5% (inactive). In assay [2], the inhibition of aggregation is 2.4% (inactive). Moreover, the nuclei count in assay [2] was found to be 108%; in assay [3], 109%. For the same compound, the fluorescence slope is -0.582 (inactive) in assay [4] and 0.00622 (inactive) in assay [6]. Besides, in assay [5], the NADPH fluorescence slope is -6.9e-06 (inactive).
Take `Cc1cccc(C)c1NC(=O)N1CCN(C2CCCCC2)CC1`: in assay [1], the cell count came out at 364. Further, the inhibition is 1.2% (inactive) in assay [1], -8.3% (inactive) in assay [3], -1.81% (inactive) in assay [7] and 18.1% (inactive) in assay [8]. The inhibition of aggregation in assay [2] is -2% (inactive). The nuclei count in assay [2] and in assay [3] was 106% in each case. Moreover, the fluorescence slope in assay [4] was -0.578 (inactive); in assay [6], 0.00564 (inactive). In addition, in assay [5], the NADPH fluorescence slope was -3.9e-05 (inactive).
For the compound `CC(C)N(C=O)C1(C(=O)NC2CCCCC2)CCCCC1`, the cell count in assay [1] is 584. Besides, the inhibition in assay [1] is -6.3% (inactive); in assay [3], -9.4% (inactive); in assay [7] it was 10.2% (inactive); in assay [8], 13.5% (inactive). Besides, the inhibition of aggregation in assay [2] was 15.2% (inactive). The nuclei count was 114% in assay [2] and 113% in assay [3]. Moreover, the fluorescence slope in assay [4] is -0.551 (inactive); in assay [6] it was 0.00567 (inactive). Further, the NADPH fluorescence slope in assay [5] was -4.6e-06 (inactive).
`Cn1c(COc2ccccc2)nnc1SCC(=O)Nc1ccc(N2CCOCC2)c(Cl)c1`: the cell count in assay [1] was found to be 497. Moreover, the inhibition in assay [1] was -6.9% (inactive); in assay [3], -6.4% (inactive); in assay [7], 13.5% (inactive); in assay [8], 17.5% (inactive). Moreover, the inhibition of aggregation in assay [2] was -10.9% (inactive). The nuclei count in assay [2] and in assay [3] was 102% in each case. Also, the figures for the fluorescence slope in assay [4] and in assay [6] were -0.477 (inactive) and 0.00548 (inactive), respectively. In addition, the NADPH fluorescence slope in assay [5] was -6.6e-05 (inactive).
Turning to `Cc1cc(/N=C/N(C)C)on1`, the cell count in assay [1] amounted to 522. Moreover, the inhibition in assay [1] was 1.5% (inactive); in assay [3], -19.3% (inactive); in assay [7], 19% (inactive); in assay [8] it was 16% (inactive). Further, in assay [2], the inhibition of aggregation is 3.5% (inactive). The nuclei count in assay [2] and in assay [3] was 104% each time. The fluorescence slope was -0.586 (inactive) in assay [4] and 0.00679 (inactive) in assay [6]. Moreover, the NADPH fluorescence slope in assay [5] is -4.7e-05 (inactive).
